Assay [1] has as its target Nucleic Acid. Nature of the assay: Binding affinity to wild type HIV1 TAR RNA at pH 6.8 by ethidium bromide displacement assay. The class given is nucleic-acid assay, Human immunodeficiency virus 1. Put shortly:
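TAR RNA (200 nM/strand) and EtBr (5 μM) in 100 mM KCl, 10 mM SC, 0.5 mM EDTA, pH 6.8, titrated with ligand aliquots (at most 4% v/v). Fluorescence excited at 545 nm and read at 610 nm. IC50 is the ligand concentration that displaces 50% of EtBr, taken from a sigmoidal fit of fraction displaced versus log ligand concentration.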

Assay [2] deals with Nucleic Acid. Nature of the assay: Binding affinity to HIV1 TAR RNA bulgeless mutant at pH 6.8 by ethidium bromide displacement assay. The class given is nucleic-acid assay, Human immunodeficiency virus 1. Put shortly:
(§1)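 Synthetic 2′-ACE-protected TAR RNA, deprotected, heated 98 °C 5 min, then ice-cooled 15 min. TAR RNA at 200 nM/strand with ethidium bromide 5 μM in 100 mM KCl, 10 mM SC, 0.5 mM EDTA, pH 6.8. Ligand added stepwise, ≤4% v/v. Excitation 545 nm, emission 580–660 nm, intensity at 610 nm normalized. IC50 from sigmoidal fit of fraction EtBr displaced vs log ligand; association constants from Scatchard analysis.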

For assay [3], the target named is Nucleic Acid. Nature of the assay: Binding affinity to HIV1 TAR RNA tetraloop mutant at pH 6.8 by ethidium bromide displacement assay. The class given is nucleic-acid assay, Human immunodeficiency virus 1. Put shortly:
as §1

Assay [4] has as its target Nucleic Acid. Nature of the assay: Binding affinity to HIV1 TAR RNA bulgeless tetraloop mutant at pH 6.8 by ethidium bromide displacement assay. The class given is nucleic-acid assay, Human immunodeficiency virus 1. Put shortly:
as §1

For assay [5], the target named is Nucleic Acid. Nature of the assay: Binding affinity to HIV1 TAR RNA U3 bulge mutant at pH 6.8 by ethidium bromide displacement assay. The class given is nucleic-acid assay, Human immunodeficiency virus 1. Put shortly: as §1
In assay [6] the test system is Nucleic Acid. Nature of the assay: Binding affinity to wild type HIV1 TAR RNA assessed as association constant at pH 6.8 by ethidium bromide displacement assay based Scatchard analysis method. The following applies: Human immunodeficiency virus 1. The class given is nucleic-acid assay. Put shortly: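 Ethidium bromide displacement: 5 μM EtBr with TAR RNA at 200 nM/strand (under 20% of EtBr bound) in 100 mM KCl, 10 mM SC, 0.5 mM EDTA, pH 6.8. Ligand added in concentrated aliquots, at most 4% v/v. Excitation 545 nm, emission 580–660 nm, intensity at 610 nm. Association constant obtained by Scatchard analysis of the titration data.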

Assay [7] has as its system Nucleic Acid. Nature of the assay: Binding affinity to HIV1 TAR RNA bulgeless mutant assessed as association constant at pH 6.8 by ethidium bromide displacement assay based Scatchard analysis method. The following applies: Human immunodeficiency virus 1. The class given is nucleic-acid assay. Put shortly:
as §1

Assay [8] concerns Nucleic Acid. Nature of the assay: Binding affinity to HIV1 TAR RNA tetraloop mutant assessed as association constant at pH 6.8 by ethidium bromide displacement assay based Scatchard analysis method. The class given is nucleic-acid assay. As to conditions: Human immunodeficiency virus 1. Put shortly: as §1
For assay [9], the system named is Nucleic Acid. Nature of the assay: Binding affinity to HIV1 TAR RNA bulgeless tetraloop mutant assessed as association constant at pH 6.8 by ethidium bromide displacement assay based Scatchard analysis method. The class given is nucleic-acid assay. The following applies: Human immunodeficiency virus 1. Put shortly:
as §1

In assay [10] the test system is Nucleic Acid. Nature of the assay: Binding affinity to HIV1 TAR RNA U3 bulge mutant at assessed as association constant at pH 6.8 by ethidium bromide displacement assay based Scatchard analysis method. The class given is nucleic-acid assay. As to conditions: Human immunodeficiency virus 1. Put shortly: as §1
In assay [11] the test system is Nucleic Acid. Nature of the assay: Induction of conformational changes in wild type HIV1 TAR RNA assessed as changes in 210 to 220 nm region using 1 molar equivalents of compound at pH 6.8 by CD spectroscopy. The class given is nucleic-acid assay. The following applies: Human immunodeficiency virus 1.
In assay [12] the test system is Nucleic Acid. Nature of the assay: Induction of conformational changes in wild type HIV1 TAR RNA assessed as increase in intensity in 265 nm region using 1 molar equivalents of compound at pH 6.8 by CD spectroscopy. The class given is nucleic-acid assay. The following applies: Human immunodeficiency virus 1.

Calls of active or inactive are those of the source. The calls are words filed in the database; no cut-off is given here.

As usually defined, the IC50 is the point on the concentration scale where inhibition reaches its midpoint. A low value points to greater potency in that assay.

`NC[C@@H]1O[C@H](O[C@H]2[C@@H](O)[C@H](O[C@@H]3[C@@H](O)[C@H](N)C[C@H](N)[C@H]3O[C@H]3O[C@H](CN)[C@@H](O)[C@H](O)[C@H]3N)O[C@@H]2Cn2cc(CCCc3cn(C[C@H]4O[C@@H](O[C@@H]5[C@@H](O)[C@H](N)C[C@H](N)[C@H]5O[C@H]5O[C@H](CN)[C@@H](O)[C@H](O)[C@H]5N)[C@H](O)[C@@H]4O[C@H]4O[C@@H](CN)[C@@H](O)[C@H](O)[C@H]4N)nn3)nn2)[C@H](N)[C@@H](O)[C@@H]1O`: the IC50 in assay [1] is 118 nM; in [2], 134 nM; in [3] it was 190 nM; in assay [4], 146 nM; in assay [5], 224 nM. In addition, the K in [6] came out at 7.1 ×10⁷ /M; in [7], 8.9 ×10⁷ /M; in assay [8], 1.4 ×10⁷ /M; in assay [9], 7.5 ×10⁷ /M; in assay [10], 6.9 ×10⁶ /M.
As to `NC[C@@H]1O[C@H](O[C@H]2[C@@H](O)[C@H](O[C@@H]3[C@@H](O)[C@H](N)C[C@H](N)[C@H]3O[C@H]3O[C@H](CN)[C@@H](O)[C@H](O)[C@H]3N)O[C@@H]2Cn2cc(CCCCCCc3cn(C[C@H]4O[C@@H](O[C@@H]5[C@@H](O)[C@H](N)C[C@H](N)[C@H]5O[C@H]5O[C@H](CN)[C@@H](O)[C@H](O)[C@H]5N)[C@H](O)[C@@H]4O[C@H]4O[C@@H](CN)[C@@H](O)[C@H](O)[C@H]4N)nn3)nn2)[C@H](N)[C@@H](O)[C@@H]1O`, the IC50 in assay [1] amounted to 126 nM; in assay [2], 146 nM; in assay [3], 214 nM; in [4] it was 150 nM; in [5], 256 nM. Further, the K was found to be 6.6 ×10⁷ /M in assay [6]; 6.3 ×10⁷ /M in assay [7]; 5 ×10⁶ /M in [8]; 5.9 ×10⁷ /M in assay [9]; 3.8 ×10⁶ /M in assay [10].
With `NC[C@@H]1O[C@H](O[C@H]2[C@@H](O)[C@H](O[C@@H]3[C@@H](O)[C@H](N)C[C@H](N)[C@H]3O[C@H]3O[C@H](CN)[C@@H](O)[C@H](O)[C@H]3N)O[C@@H]2Cn2cc(CCCCc3cn(C[C@H]4O[C@@H](O[C@@H]5[C@@H](O)[C@H](N)C[C@H](N)[C@H]5O[C@H]5O[C@H](CN)[C@@H](O)[C@H](O)[C@H]5N)[C@H](O)[C@@H]4O[C@H]4O[C@@H](CN)[C@@H](O)[C@H](O)[C@H]4N)nn3)nn2)[C@H](N)[C@@H](O)[C@@H]1O`, the IC50 in [1] amounted to 144 nM; in assay [2], 160 nM; in [3] it was 278 nM; in [4] it was 216 nM; in [5], 278 nM. Moreover, the K amounted to 2.6 ×10⁷ /M in assay [6], 2.2 ×10⁷ /M in [7], 1.2 ×10⁷ /M in [9] and 2.1 ×10⁶ /M in [10].
`NC[C@@H]1O[C@H](O[C@H]2[C@@H](O)[C@H](O[C@@H]3[C@@H](O)[C@H](N)C[C@H](N)[C@H]3O[C@H]3O[C@H](CN)[C@@H](O)[C@H](O)[C@H]3N)O[C@@H]2Cn2cc(COCCCCCCCCCCCCOCc3cn(C[C@H]4O[C@@H](O[C@@H]5[C@@H](O)[C@H](N)C[C@H](N)[C@H]5O[C@H]5O[C@H](CN)[C@@H](O)[C@H](O)[C@H]5N)[C@H](O)[C@@H]4O[C@H]4O[C@@H](CN)[C@@H](O)[C@H](O)[C@H]4N)nn3)nn2)[C@H](N)[C@@H](O)[C@@H]1O`: the IC50 in [1] stood at 144 nM; in assay [3], 300 nM; in assay [4], 158 nM; in [5], 326 nM. The K came out at 2.5 ×10⁷ /M in assay [6]; 4.4 ×10⁷ /M in assay [7]; 2 ×10⁶ /M in assay [8]; 2.7 ×10⁷ /M in assay [9]; 1.5 ×10⁶ /M in [10].
For the molecule `NC[C@@H]1O[C@H](O[C@H]2[C@@H](O)[C@H](O[C@@H]3[C@@H](O)[C@H](N)C[C@H](N)[C@H]3O[C@H]3O[C@H](CN)[C@@H](O)[C@H](O)[C@H]3N)O[C@@H]2Cn2cc(-c3cccc(-c4cn(C[C@H]5O[C@@H](O[C@@H]6[C@@H](O)[C@H](N)C[C@H](N)[C@H]6O[C@H]6O[C@H](CN)[C@@H](O)[C@H](O)[C@H]6N)[C@H](O)[C@@H]5O[C@H]5O[C@@H](CN)[C@@H](O)[C@H](O)[C@H]5N)nn4)c3)nn2)[C@H](N)[C@@H](O)[C@@H]1O`, the result in [11] and in assay [12] was Active. Also, the IC50 in assay [1] was 110 nM; in assay [2], 130 nM; in assay [3], 180 nM; in [4], 142 nM; in [5] it was 244 nM. For the same molecule, the K in [6] was 1.4 ×10⁸ /M; in [7] it was 1 ×10⁸ /M; in assay [8], 1.3 ×10⁷ /M; in assay [9], 6.9 ×10⁷ /M.
In the case of `NC[C@@H]1O[C@H](O[C@H]2[C@@H](O)[C@H](O[C@@H]3[C@@H](O)[C@H](N)C[C@H](N)[C@H]3O[C@H]3O[C@H](CN)[C@@H](O)[C@H](O)[C@H]3N)O[C@@H]2Cn2cc(-c3ccc(-c4cn(C[C@H]5O[C@@H](O[C@@H]6[C@@H](O)[C@H](N)C[C@H](N)[C@H]6O[C@H]6O[C@H](CN)[C@@H](O)[C@H](O)[C@H]6N)[C@H](O)[C@@H]5O[C@H]5O[C@@H](CN)[C@@H](O)[C@H](O)[C@H]5N)nn4)cc3)nn2)[C@H](N)[C@@H](O)[C@@H]1O`, the IC50 in assay [1] was found to be 150 nM. In addition, the K in [6] stood at 1.5 ×10⁸ /M.
Take `NC[C@@H]1O[C@H](O[C@H]2[C@@H](O)[C@H](O[C@@H]3[C@@H](O)[C@H](N)C[C@H](N)[C@H]3O[C@H]3O[C@H](CN)[C@@H](O)[C@H](O)[C@H]3N)O[C@@H]2Cn2cc(COCCCCCCCCOCc3cn(C[C@H]4O[C@@H](O[C@@H]5[C@@H](O)[C@H](N)C[C@H](N)[C@H]5O[C@H]5O[C@H](CN)[C@@H](O)[C@H](O)[C@H]5N)[C@H](O)[C@@H]4O[C@H]4O[C@@H](CN)[C@@H](O)[C@H](O)[C@H]4N)nn3)nn2)[C@H](N)[C@@H](O)[C@@H]1O`: the IC50 was 156 nM in assay [1]; 108 nM in assay [2]; 188 nM in assay [3]; 106 nM in [4]; 234 nM in assay [5]. In addition, the K in assay [6] was 7.6 ×10⁶ /M; in assay [7], 6.8 ×10⁷ /M; in [8], 1.4 ×10⁷ /M; in [9] it was 7.2 ×10⁷ /M; in assay [10], 4.8 ×10⁶ /M.
Regarding `C/C(CCc1cn(C[C@H]2O[C@@H](O[C@@H]3[C@@H](O)[C@H](N)C[C@H](N)[C@H]3O[C@H]3O[C@H](CN)[C@@H](O)[C@H](O)[C@H]3N)[C@H](O)[C@@H]2O[C@H]2O[C@@H](CN)[C@@H](O)[C@H](O)[C@H]2N)nn1)=C(/C)CCc1cn(C[C@H]2O[C@@H](O[C@@H]3[C@@H](O)[C@H](N)C[C@H](N)[C@H]3O[C@H]3O[C@H](CN)[C@@H](O)[C@H](O)[C@H]3N)[C@H](O)[C@@H]2O[C@H]2O[C@@H](CN)[C@@H](O)[C@H](O)[C@H]2N)nn1`, the IC50 in assay [1] turned out to be 146 nM; in assay [2] it was 142 nM; in assay [3], 210 nM; in assay [4], 162 nM; in [5], 338 nM. Further, the K came to 1.1 ×10⁷ /M in assay [6]; 3.6 ×10⁷ /M in assay [7]; 3.5 ×10⁶ /M in [8]; 2.8 ×10⁷ /M in [9]; 2.6 ×10⁶ /M in assay [10].

Values taken from ChEMBL document CHEMBL3588850, “Multivalent Amino Sugars to Recognize Different TAR RNA Conformations” (Medchemcomm, 2014).
